# Results from ChEMBL document CHEMBL1135500, “Highly antibacterial active aminoacyl penicillin conjugates with acylated bis-catecholate siderophores based on secondary diamino acids and related compounds” (2002).
# What was measured:
# Assay type in all cases: functional
# [1] = test system: Pseudomonas aeruginosa; assay: Siderophore activity determined using growth promoting assay in ATCC 9027 strain of Pseudomonas aeruginosa under iron limited conditions
# Procedure, shortened: (§1)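 Growth promotion under iron limitation. Overnight Nutrient Agar cultures suspended in medium VA to 1 McFarland, then 1.5 mL mixed into 99 mL Al2O3-treated Hall-Ratledge agar (pH 6.8) with trace elements and EDDHA. 5 µL of 2 mM compound applied on 6 mm paper disks. Growth zone around disks measured after 18-20 h at 37 °C.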
# [2] = test system: Pseudomonas aeruginosa; assay: Siderophore activity determined using growth promoting assay in NCTC-10662 strain of Pseudomonas aeruginosa under iron limited conditions; set-up: unit not given beside the values; procedure, shortened: as §1
# [3] = test system: Pseudomonas aeruginosa; assay: Siderophore activity determined using growth promoting assay in SG137 strain of Pseudomonas aeruginosa under iron limited conditions; procedure, shortened: as §1
# [4] = test system: Escherichia coli; assay: Siderophore activity determined using growth promoting assay in ATCC 25922 strain of Escherichia coli under iron limited conditions; procedure, shortened: as §1
# [5] = test system: Pseudomonas aeruginosa; assay: Siderophore activity determined using growth promoting assay in ATCC 27853 strain of Pseudomonas aeruginosa under iron limited conditions; procedure, shortened: as §1
# [6] = test system: Serratia marcescens; assay: In vitro antibacterial activity against SG 621 strain of Serratia marcescens
# Procedure, shortened: (§2)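 MIC by microbroth dilution in Mueller-Hinton broth following NCCLS guidelines.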
# [7] = test system: Escherichia coli; assay: In vitro antibacterial activity against ATCC 25922 strain of Escherichia coli; procedure, shortened: as §2
# [8] = test system: Stenotrophomonas maltophilia; assay: In vitro antibacterial activity against GN 12873 strain of Stenotrophomonas maltophilia; procedure, shortened: as §2
# [9] = test system: Klebsiella pneumoniae; assay: In vitro antibacterial activity against ATCC 100331 strain of Klebsiella pneumoniae; procedure, shortened: as §2
# [10] = test system: Staphylococcus aureus; assay: In vitro antibacterial activity against SG 511 strain of Staphylococcus aureus; procedure, shortened: as §2
# [11] = test system: Pseudomonas aeruginosa; assay: In vitro antibacterial activity against ATCC 27853 strain of Pseudomonas aeruginosa; procedure, shortened: as §2
# [12] = test system: Pseudomonas aeruginosa; assay: In vitro antibacterial activity against SG 137 strain of Pseudomonas aeruginosa; procedure, shortened: as §2
# [13] = test system: Pseudomonas aeruginosa; assay: Siderophore activity determined using growth promoting assay in K799/WT strain of Pseudomonas aeruginosa under iron limited conditions; procedure, shortened: as §1
SMILES,MIC [6],MIC [7],MIC [8],MIC [9],MIC [10],MIC [11],MIC [12],Activity [1],Activity [2],Activity [3],Activity [4],Activity [5],Activity [13]
COC(=O)Oc1cccc2c(=O)n(CC(=O)Nc3cc(NC(=O)Cn4c(=O)oc5c(OC(=O)OC)cccc5c4=O)cc(C(=O)O)c3)c(=O)oc12,–,–,–,–,–,–,–,20,20,20,15,15,–
COC(=O)Oc1cccc2c(=O)n(CCC(=O)Nc3cc(NC(=O)CCn4c(=O)oc5c(OC(=O)OC)cccc5c4=O)cc(C(=O)NC(C(=O)NC4C(=O)N5C4SC(C)(C)C5C(=O)O)c4ccccc4)c3)c(=O)oc12 (stereo unspecified),3.12 µg/mL,6.25 µg/mL,1.56 µg/mL,0.2 µg/mL,6.25 µg/mL,0.2 µg/mL,0.05 µg/mL,–,–,–,–,–,–
COC(=O)Oc1cccc(C(=O)N(CCCn2c(=O)oc3c(OC(=O)OC)cccc3c2=O)C(C)CCC(=O)O)c1OC(=O)OC (stereo unspecified),–,–,–,–,–,–,–,–,20,15,15,13,14
CC(=O)Oc1cccc(C(=O)Nc2cc(NC(=O)c3cccc(OC(C)=O)c3OC(C)=O)cc(C(=O)NC(C(=O)NC3C(=O)N4C3SC(C)(C)C4C(=O)O)c3ccccc3)c2)c1OC(C)=O (stereo unspecified),–,100 µg/mL,1.56 µg/mL,3.12 µg/mL,25 µg/mL,3.12 µg/mL,0.4 µg/mL,–,–,–,–,–,–
CC(=O)Oc1cccc(C(=O)NCCCCN(CC(=O)NC(C(=O)NC2C(=O)N3C2SC(C)(C)C3C(=O)O)c2ccc(O)cc2)C(=O)c2cccc(OC(C)=O)c2OC(C)=O)c1OC(C)=O (stereo unspecified),< 0.005 µg/mL,0.01 µg/mL,0.005 µg/mL,< 0.005 µg/mL,5 µg/mL,0.16 µg/mL,0.01 µg/mL,–,–,–,–,–,–
COC(=O)Oc1cccc(C(=O)N(C)CCCN(CC(=O)NC(C(=O)NC2C(=O)N3C2SC(C)(C)C3C(=O)O)c2ccccc2)C(=O)c2cccc(OC(=O)OC)c2OC(=O)OC)c1OC(=O)OC (stereo unspecified),0.02 µg/mL,0.02 µg/mL,0.08 µg/mL,0.005 µg/mL,5 µg/mL,0.31 µg/mL,0.04 µg/mL,–,–,–,–,–,–
COC(=O)Oc1cccc(C(=O)N(CCCCn2c(=O)oc3c(OC(=O)OC)cccc3c2=O)CC(=O)O)c1OC(=O)OC,–,–,–,–,–,–,–,–,24,27,30,18,23
COC(=O)Oc1cccc2c(=O)n(-c3cc(C(=O)NC(C(=O)NC4C(=O)N5C4SC(C)(C)C5C(=O)O)c4ccccc4)cc(-n4c(=O)oc5c(OC(=O)OC)cccc5c4=O)c3)c(=O)oc12 (stereo unspecified),12.5 µg/mL,25 µg/mL,0.78 µg/mL,6.25 µg/mL,25 µg/mL,1.56 µg/mL,0.2 µg/mL,–,–,–,–,–,–

# Further lines, with some results ahead:
MIC [6],MIC [7],MIC [8],MIC [9],MIC [10],MIC [11],MIC [12],SMILES,Activity [1],Activity [2],Activity [3],Activity [4],Activity [5],Activity [13]
6.25 µg/mL,0.78 µg/mL,0.2 µg/mL,< 0.05 µg/mL,1.56 µg/mL,6.25 µg/mL,0.2 µg/mL,CC(=O)Oc1cccc(C(=O)NCCCCN(Cc2ccc(OCC(=O)NC(C(=O)NC3C(=O)N4C3SC(C)(C)C4C(=O)O)c3ccccc3)cc2)C(=O)c2cccc(OC(C)=O)c2OC(C)=O)c1OC(C)=O (stereo unspecified),–,–,–,–,–,–
0.06 µg/mL,0.04 µg/mL,> 100 µg/mL,0.04 µg/mL,0.1 µg/mL,0.4 µg/mL,0.2 µg/mL,C[C@@H](O)[C@H]1C(=O)N2C(C(=O)O)=C(S[C@@H]3CN[C@H](C(=O)N(C)C)C3)[C@H](C)[C@H]12 [MEROPENEM],–,–,–,–,–,–
0.02 µg/mL,< 0.005 µg/mL,0.02 µg/mL,< 0.005 µg/mL,6.25 µg/mL,0.05 µg/mL,< 0.005 µg/mL,COC(=O)Oc1cc(Br)cc(C(=O)N(C)CCCN(CC(=O)NC(C(=O)NC2C(=O)N3C2SC(C)(C)C3C(=O)O)c2ccccc2)C(=O)c2cc(Br)cc(OC(=O)OC)c2OC(=O)OC)c1OC(=O)OC (stereo unspecified),–,–,–,–,–,–
50 µg/mL,6.25 µg/mL,25 µg/mL,6.25 µg/mL,0.4 µg/mL,6.25 µg/mL,6.25 µg/mL,CC1(C)S[C@@H]2[C@H](NC(=O)[C@H](NC(=O)N3CCNC3=O)c3ccccc3)C(=O)N2[C@H]1C(=O)O [AZLOCILLIN],–,–,–,–,–,–
0.24 µg/mL,1.56 µg/mL,< 0.05 µg/mL,0.2 µg/mL,6.25 µg/mL,0.4 µg/mL,0.04 µg/mL,CC(=O)Oc1cccc(C(=O)N(C)CCCN(Cc2ccccc2C(=O)NC(C(=O)NC2C(=O)N3C2SC(C)(C)C3C(=O)O)c2ccccc2)C(=O)c2cccc(OC(C)=O)c2OC(C)=O)c1OC(C)=O (stereo unspecified),–,–,–,–,–,–
< 0.005 µg/mL,< 0.005 µg/mL,0.005 µg/mL,< 0.005 µg/mL,5 µg/mL,0.05 µg/mL,< 0.005 µg/mL,CC(=O)Oc1cccc(C(=O)NCCCCN(CC(=O)NC(C(=O)NC2C(=O)N3C2SC(C)(C)C3C(=O)O)c2ccccc2)C(=O)c2cccc(OC(C)=O)c2OC(C)=O)c1OC(C)=O (stereo unspecified),–,–,–,–,–,–
